Test results published in ChEMBL document CHEMBL1125626, “Synthesis and structure-activity relationship of new cephalosporins with amino heterocycles at C-7. Dependence of the antibacterial spectrum and beta-lactamase stability on the pKa of the C-7 heterocycle” (1991).
In brackets after ≈: the same amount, converted by molar mass.

How the values were obtained:
Staphylococcus aureus [1] = test: Minimum inhibitory concentration against Staphylococcus aureus A4 (inoculum, 10e5 cfu per spot); assay type: functional
How it was run: (§1)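 MIC in µg/mL, determined in Jewell and Permain growth medium with spot inoculation at 10^5 cfu per spot.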

Klebsiella aerogenes [2] = test: Minimum inhibitory concentration against Klebsiella aerogenes X6 (inoculum, 10e4 cfu per spot); assay type: functional
How it was run: (§2)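 MIC in µg/mL, determined in Jewell and Permain growth medium with spot inoculation at 10^4 cfu per spot. P99 is described as a constitutive type I lactamase producer.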

Staphylococcus aureus [3] = test: Minimum inhibitory concentration against Staphylococcus aureus A6 (inoculum, 10e5 cfu per spot); assay type: functional; how it was run: as §1
Klebsiella pneumoniae = test: Minimum inhibitory concentration against Klebsiella pneumoniae A24 (inoculum, 10e5 cfu per spot); assay type: functional; how it was run: as §1
Serratia marcescens = test: Minimum inhibitory concentration against Serratia marcescens A16 (inoculum, 10e5 cfu per spot); assay type: functional; how it was run: as §1
Enterobacter cloacae [4] = test: Minimum inhibitory concentration against Enterobacter cloacae A13 (inoculum, 10e5 cfu per spot); assay type: functional; how it was run: as §1
Proteus mirabilis = test: Minimum inhibitory concentration against Proteus mirabilis A18 (inoculum, 10e5 cfu per spot); assay type: functional; how it was run: as §1
Escherichia coli [5] = test: Minimum inhibitory concentration against Escherichia coli TEM X3 (inoculum, 10e4 cfu per spot)(TEM I type lactamase producer)
Klebsiella aerogenes [6] = test: Minimum inhibitory concentration against Klebsiella aerogenes X5L (inoculum, 10e4 cfu per spot); assay type: functional; how it was run: as §2
Pseudomonas aeruginosa = test: Minimum inhibitory concentration against Pseudomonas aeruginosa A21 (inoculum, 10e5 cfu per spot); assay type: functional; how it was run: as §1
Proteus vulgaris = test: Minimum inhibitory concentration against Proteus vulgaris Pv9 (inoculum, 10e5 cfu per spot)
Escherichia coli [7] = test: Minimum inhibitory concentration against Escherichia coli DC2 (inoculum, 10e4 cfu per spot); assay type: functional; how it was run: as §2
Streptococcus pyogenes = test: Minimum inhibitory concentration against Streptococcus pyogenes (inoculum, 10e5 cfu per spot) A1; assay type: functional; how it was run: as §1
Escherichia coli [8] = test: Minimum inhibitory concentration against Escherichia coli X4 (inoculum, 10e4 cfu per spot)
Enterobacter cloacae [9] = test: Minimum inhibitory concentration against Enterobacter cloacae P99 (inoculum, 10e4 cfu per spot)(type I lactamase producer); assay type: functional; how it was run: as §2
Escherichia coli [10] = test: Minimum inhibitory concentration against Escherichia coli DCO (inoculum, 10e4 cfu per spot); assay type: functional; how it was run: as §2
Enterobacter cloacae [11] = test: Minimum inhibitory concentration against Enterobacter cloacae P99 (inoculum, 10e4 cfu per spot); assay type: functional; how it was run: as §2
Escherichia coli [12] = test: Minimum inhibitory concentration against Escherichia coli A8 (inoculum, 10e5 cfu per spot); assay type: functional; how it was run: as §1

SMILES	MIC (Staphylococcus aureus [1])	MIC (Klebsiella aerogenes [2])	MIC (Staphylococcus aureus [3])	MIC (Klebsiella pneumoniae)	MIC (Serratia marcescens)	MIC (Enterobacter cloacae [4])	MIC (Proteus mirabilis)	MIC (Escherichia coli [5])	MIC (Klebsiella aerogenes [6])	MIC (Pseudomonas aeruginosa)	MIC (Proteus vulgaris)	MIC (Escherichia coli [7])	MIC (Streptococcus pyogenes)	MIC (Escherichia coli [8])	MIC (Enterobacter cloacae [9])	MIC (Escherichia coli [10])	MIC (Enterobacter cloacae [11])	MIC (Escherichia coli [12])
CO/N=C(\C(=O)N[C@@H]1C(=O)N2C(C(=O)O)=C(COC(C)=O)CS[C@H]12)c1csc(N)n1 [CEFOTAXIME]	32 µg/mL (≈ 70.3 µM)	0.06 µg/mL (≈ 0.132 µM)	4 µg/mL (≈ 8.78 µM)	0.06 µg/mL (≈ 0.132 µM)	0.25 µg/mL (≈ 0.549 µM)	256 µg/mL (≈ 562 µM)	0.06 µg/mL (≈ 0.132 µM)	0.06 µg/mL (≈ 0.132 µM)	4 µg/mL (≈ 8.78 µM)	128 µg/mL (≈ 281 µM)	0.5 µg/mL (≈ 1.1 µM)	0.002 µg/mL (≈ 0.00439 µM)	0.03 µg/mL (≈ 0.0659 µM)	0.06 µg/mL (≈ 0.132 µM)	32 µg/mL (≈ 70.3 µM)	0.03 µg/mL (≈ 0.0659 µM)	0.03 µg/mL (≈ 0.0659 µM)	0.25 µg/mL (≈ 0.549 µM)
CC(=O)OCC1=C(C(=O)OC(C)(C)C)N2C(=O)[C@@H](Nc3nc4ccc[nH]c-4n3)C2SC1 (some centres undefined)	64 µg/mL (≈ 144 µM)	1 µg/mL (≈ 2.24 µM)	2 µg/mL (≈ 4.49 µM)	2 µg/mL (≈ 4.49 µM)	> 256 µg/mL	256 µg/mL (≈ 575 µM)	32 µg/mL (≈ 71.8 µM)	4 µg/mL (≈ 8.98 µM)	256 µg/mL (≈ 575 µM)	> 256 µg/mL	> 256 µg/mL	0.5 µg/mL (≈ 1.12 µM)	4 µg/mL (≈ 8.98 µM)	0.5 µg/mL (≈ 1.12 µM)	> 256 µg/mL	0.5 µg/mL (≈ 1.12 µM)	1 µg/mL (≈ 2.24 µM)	2 µg/mL (≈ 4.49 µM)
Cn1nnnc1SCC1=C(C(=O)OC(c2ccccc2)c2ccccc2)N2C(=O)[C@@H](Nc3nc4ccccc4[nH]3)C2SC1 (some centres undefined)	128 µg/mL (≈ 210 µM)	2 µg/mL (≈ 3.27 µM)	4 µg/mL (≈ 6.55 µM)	0.5 µg/mL (≈ 0.819 µM)	64 µg/mL (≈ 105 µM)	> 128 µg/mL	0.25 µg/mL (≈ 0.409 µM)	4 µg/mL (≈ 6.55 µM)	128 µg/mL (≈ 210 µM)	> 128 µg/mL	8 µg/mL (≈ 13.1 µM)	0.016 µg/mL (≈ 0.0262 µM)	0.5 µg/mL (≈ 0.819 µM)	0.5 µg/mL (≈ 0.819 µM)	64 µg/mL (≈ 105 µM)	0.5 µg/mL (≈ 0.819 µM)	0.5 µg/mL (≈ 0.819 µM)	0.5 µg/mL (≈ 0.819 µM)
CC(=O)OCC1=C(C(=O)OC(C)(C)C)N2C(=O)[C@@H](Nc3nc4cc[nH]cc-4n3)C2SC1 (some centres undefined)	256 µg/mL (≈ 575 µM)	8 µg/mL (≈ 18 µM)	256 µg/mL (≈ 575 µM)	32 µg/mL (≈ 71.8 µM)	> 256 µg/mL	32 µg/mL (≈ 71.8 µM)	16 µg/mL (≈ 35.9 µM)	32 µg/mL (≈ 71.8 µM)	> 256 µg/mL	> 256 µg/mL	> 256 µg/mL	0.5 µg/mL (≈ 1.12 µM)	8 µg/mL (≈ 18 µM)	2 µg/mL (≈ 4.49 µM)	> 256 µg/mL	4 µg/mL (≈ 8.98 µM)	2 µg/mL (≈ 4.49 µM)	8 µg/mL (≈ 18 µM)
Cc1nnc(SCC2=C(C(=O)OC(c3ccccc3)c3ccccc3)N3C(=O)[C@@H](Nc4nc5ccccc5[nH]4)C3SC2)s1 (some centres undefined)	8 µg/mL (≈ 12.8 µM)	2 µg/mL (≈ 3.19 µM)	1 µg/mL (≈ 1.6 µM)	1 µg/mL (≈ 1.6 µM)	≥ 128 µg/mL	≥ 128 µg/mL	4 µg/mL (≈ 6.38 µM)	4 µg/mL (≈ 6.38 µM)	≥ 128 µg/mL	≥ 128 µg/mL	≥ 128 µg/mL	< 0.03 µg/mL	0.5 µg/mL (≈ 0.798 µM)	0.5 µg/mL (≈ 0.798 µM)	≥ 128 µg/mL	0.5 µg/mL (≈ 0.798 µM)	1 µg/mL (≈ 1.6 µM)	1 µg/mL (≈ 1.6 µM)
CC(=O)OCC1=C(C(=O)OC(c2ccccc2)c2ccccc2)N2C(=O)[C@@H](Nc3nc4cc(CC#N)ccc4[nH]3)C2SC1 (some centres undefined)	256 µg/mL (≈ 431 µM)	0.5 µg/mL (≈ 0.842 µM)	1 µg/mL (≈ 1.68 µM)	0.5 µg/mL (≈ 0.842 µM)	64 µg/mL (≈ 108 µM)	> 256 µg/mL	64 µg/mL (≈ 108 µM)	4 µg/mL (≈ 6.74 µM)	128 µg/mL (≈ 216 µM)	> 256 µg/mL	> 256 µg/mL	< 0.03 µg/mL	0.5 µg/mL (≈ 0.842 µM)	0.25 µg/mL (≈ 0.421 µM)	256 µg/mL (≈ 431 µM)	0.5 µg/mL (≈ 0.842 µM)	1 µg/mL (≈ 1.68 µM)	0.5 µg/mL (≈ 0.842 µM)
CC1=C(C(=O)OC(c2ccccc2)c2ccccc2)N2C(=O)[C@@H](NC3=NC(c4ccccc4)CN3)C2SC1 (some centres undefined)	> 256 µg/mL	2 µg/mL (≈ 3.81 µM)	> 256 µg/mL	4 µg/mL (≈ 7.62 µM)		2 µg/mL (≈ 3.81 µM)	> 256 µg/mL	1 µg/mL (≈ 1.91 µM)	8 µg/mL (≈ 15.2 µM)	> 256 µg/mL	> 256 µg/mL	0.5 µg/mL (≈ 0.953 µM)	256 µg/mL (≈ 488 µM)	1 µg/mL (≈ 1.91 µM)	2 µg/mL (≈ 3.81 µM)	1 µg/mL (≈ 1.91 µM)	1 µg/mL (≈ 1.91 µM)	2 µg/mL (≈ 3.81 µM)
CC(=O)OCC1=C(C(=O)OC(c2ccccc2)c2ccccc2)N2C(=O)[C@@H](Nc3nc4cc(O)ccc4[nH]3)C2SC1 (some centres undefined)	16 µg/mL (≈ 28 µM)	0.5 µg/mL (≈ 0.876 µM)	4 µg/mL (≈ 7.01 µM)	2 µg/mL (≈ 3.5 µM)	256 µg/mL (≈ 449 µM)	128 µg/mL (≈ 224 µM)	0.5 µg/mL (≈ 0.876 µM)	1 µg/mL (≈ 1.75 µM)	64 µg/mL (≈ 112 µM)	> 256 µg/mL	32 µg/mL (≈ 56.1 µM)	0.016 µg/mL (≈ 0.028 µM)		0.12 µg/mL (≈ 0.21 µM)	128 µg/mL (≈ 224 µM)	0.12 µg/mL (≈ 0.21 µM)	0.12 µg/mL (≈ 0.21 µM)	0.12 µg/mL (≈ 0.21 µM)
CC1=C(C(=O)OC(c2ccccc2)c2ccccc2)N2C(=O)[C@@H](NC3=NCCN3C)C2SC1 (some centres undefined)	> 200 µg/mL	128 µg/mL (≈ 277 µM)	> 200 µg/mL	40 µg/mL (≈ 86.5 µM)	> 200 µg/mL	> 200 µg/mL	> 200 µg/mL	128 µg/mL (≈ 277 µM)	> 200 µg/mL	> 200 µg/mL		32 µg/mL (≈ 69.2 µM)	> 200 µg/mL	128 µg/mL (≈ 277 µM)	128 µg/mL (≈ 277 µM)	128 µg/mL (≈ 277 µM)	64 µg/mL (≈ 138 µM)	40 µg/mL (≈ 86.5 µM)
